Measured values reported in ChEMBL document CHEMBL3792343, “10-Boronic acid substituted camptothecin as prodrug of SN-38” (Eur J Med Chem, 2016).
Each block holds one molecule with its values, some of them ahead of it. The source made the active and inactive calls. The rule behind the calls is not given here.

Legend:
MCF7 [1] = test: Retention time in human MCF7 cells at 10^-5 M by HPLC analysis; type: ADME, cell-based; conditions: mcf7, 10 µM
Method in brief: (§1)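 MCF-7 cells exposed to 10^-5 M prodrug for 2 days; culture medium collected, centrifuged to remove cells, diluted to fixed volume and analysed by HPLC. Prodrug and SN-38 identified by retention time; relative amounts taken from chromatographic peak areas.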

[2] = Cytotoxicity against human HCT15 cells assessed as growth inhibition after 72 hrs by SRB assay; type: functional, cell-based; conditions: HCT-15, 72 h
Method in brief: (§2)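 Cells from ATCC, 6,000–10,000 per well, treated in triplicate with graded concentrations for 72 h at 37 °C. Growth inhibition read by sulforhodamine B staining; IC50 taken from dose–response curves.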

HT-29 = test: Cytotoxicity against human HT-29 cells assessed as growth inhibition after 72 hrs by SRB assay; type: functional, cell-based; conditions: HT-29, 72 h; method in brief: as §2
MDA-MB-231 = test: Cytotoxicity against human MDA-MB-231 cells assessed as growth inhibition after 72 hrs by SRB assay; type: functional, cell-based; conditions: MDA-MB-231, 72 h; method in brief: as §2
MCF7 [3] = test: Cytotoxicity against human MCF7 cells assessed as growth inhibition after 72 hrs by SRB assay; type: functional, cell-based; conditions: MCF7, 72 h; method in brief: as §2
[4] = Cytotoxicity against human U87MG cells assessed as growth inhibition after 72 hrs by SRB assay; type: functional, cell-based, U-87MG ATCC; conditions: U-87 MG; method in brief: as §2
U-251 = test: Cytotoxicity against human U251 cells assessed as growth inhibition after 72 hrs by SRB assay; type: functional, cell-based; conditions: U-251, 72 h; method in brief: as §2
Mus musculus [5] = test: Toxicity in mouse xenografted with human U87MG cells assessed as death at 15 mg/kg, ip administered as q3w/14 days regime; type: organism-based, U-87MG ATCC; conditions: in vivo, 336 h
Mus musculus [6] = test: Toxicity in mouse xenografted with human U87MG cells assessed as change in body weight at 15 mg/kg, ip administered as q3w/14 days regime (reference value: 23.12%); type: organism-based, U-87MG ATCC; conditions: in vivo, 336 h
[7] = Antitumor activity against human U87MG cells xenografted in mouse assessed as tumor volume at 15 mg/kg, ip administered as q3w/14 days regime relative to control; type: functional, U-87MG ATCC
Method in brief: (§3)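 Mice bearing U87MG xenografts randomised at about 130 mm3 tumour volume (n = 12 control, n = 6 per treatment); dosing i.p. three times a week to end of study (q3w/14). Read-out is relative tumour volume (RTV), with T/C (%) versus untreated control; significance by Student's t-test.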

[8] = Antitumor activity against human U87MG cells xenografted in mouse assessed as tumor volume at 0.5 mg/kg, ip administered as q3w/14 days regime relative to control; type: functional, U-87MG ATCC; method in brief: as §3
Mus musculus [9] = test: Toxicity in mouse xenografted with human U87MG cells assessed as overt signs of symptoms at 2 mg/kg, ip administered as q3w/14 days regime; type: organism-based, U-87MG ATCC; conditions: in vivo, 336 h
Mus musculus [10] = test: Toxicity in mouse xenografted with human U87MG cells assessed as anaphylactic reaction at 2 mg/kg, ip administered as q3w/14 days regime; type: organism-based, U-87MG ATCC; conditions: in vivo, 336 h
[11] = Prodrug activation in pH 7.4 phosphate buffer assessed as H2O2-mediated SN38 release incubated for 8 hrs by HPLC analysis; conditions: pH 7.4, 8 h
Method in brief: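 Prodrug (1 mM) in phosphate buffer pH 7.4 with H2O2 at 0.5–10 mM final, 37 °C for 8 h. Quenched with equal volume of 50 mM sodium thiosulfate; SN-38 release quantified by HPLC.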

MCF7 [12] = test: Drug level in human MCF7 cells at 10^-5 M after 2 days by HPLC analysis; type: ADME, cell-based; conditions: mcf7, 48 h, 10 µM; method in brief: as §1
[13] = target: T1, DNA topoisomerase 1 (Homo sapiens) (UniProt P11387); test: Inhibition of topoisomerase 1 (unknown origin) assessed as reduction in enzyme-mediated relaxation of supercoiled pBR322 DNA at 100 uM after 30 mins by agarose gel electrophoresis
T1 sequence (whole entry): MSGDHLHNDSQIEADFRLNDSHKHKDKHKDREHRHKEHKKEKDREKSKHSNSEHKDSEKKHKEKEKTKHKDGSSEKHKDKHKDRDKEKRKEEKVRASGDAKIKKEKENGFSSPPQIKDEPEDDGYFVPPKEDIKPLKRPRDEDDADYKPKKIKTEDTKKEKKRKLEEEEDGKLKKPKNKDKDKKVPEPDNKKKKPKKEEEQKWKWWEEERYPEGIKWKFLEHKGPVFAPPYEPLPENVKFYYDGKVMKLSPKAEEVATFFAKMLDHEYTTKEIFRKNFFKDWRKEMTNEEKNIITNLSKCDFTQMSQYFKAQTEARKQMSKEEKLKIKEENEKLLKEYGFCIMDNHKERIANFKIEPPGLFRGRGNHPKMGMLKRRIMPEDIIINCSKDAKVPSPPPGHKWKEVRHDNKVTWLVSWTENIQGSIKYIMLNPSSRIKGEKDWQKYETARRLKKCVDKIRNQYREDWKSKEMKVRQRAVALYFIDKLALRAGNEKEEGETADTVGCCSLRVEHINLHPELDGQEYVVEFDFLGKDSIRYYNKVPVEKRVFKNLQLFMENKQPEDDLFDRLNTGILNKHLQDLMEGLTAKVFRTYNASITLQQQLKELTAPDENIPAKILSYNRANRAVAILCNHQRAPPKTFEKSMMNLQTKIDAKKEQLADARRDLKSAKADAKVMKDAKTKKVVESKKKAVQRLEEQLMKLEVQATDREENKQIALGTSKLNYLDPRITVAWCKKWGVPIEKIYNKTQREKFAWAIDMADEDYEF

Mus musculus [14] = test: Toxicity in mouse xenografted with human U87MG cells assessed as death at 2 mg/kg, ip administered as q3w/14 days regime; type: organism-based, U-87MG ATCC; conditions: in vivo, 336 h
Mus musculus [15] = test: Toxicity in mouse xenografted with human U87MG cells assessed as death at 0.5 mg/kg, ip administered as q3w/14 days regime; type: organism-based, U-87MG ATCC; conditions: in vivo, 336 h
Mus musculus [16] = test: Toxicity in mouse xenografted with human U87MG cells assessed as change in body weight at 2 mg/kg, ip administered as q3w/14 days regime (reference value: 23.12%); type: organism-based, U-87MG ATCC; conditions: in vivo, 336 h
Mus musculus [17] = test: Toxicity in mouse xenografted with human U87MG cells assessed as change in body weight at 0.5 mg/kg, ip administered as q3w/14 days regime (reference value: 23.12%); type: organism-based, U-87MG ATCC; conditions: in vivo, 336 h
[18] = Antitumor activity against human U87MG cells xenografted in mouse assessed as tumor volume at 2 mg/kg, ip administered as q3w/14 days regime relative to control; type: functional, U-87MG ATCC; method in brief: as §3

Retention_time (MCF7 [1]): 8.85 min
Structure (SMILES): CCc1c2c(nc3ccc(O)cc13)-c1cc3c(c(=O)n1C2)COC(=O)[C@]3(O)CC [7-ETHYL-10-HYDROXYCAMPTOTHECIN]
IC50 [2]: 8 nM
IC50 (HT-29): 54 nM
IC50 (MDA-MB-231): 1970 nM
IC50 (MCF7 [3]): 515 nM
IC50 [4]: 30 nM
IC50 (U-251): 21 nM

Structure (SMILES): CCc1c2c(nc3ccc(B4OC(C)(C)C(C)(C)O4)cc13)-c1cc3c(c(=O)n1C2)COC(=O)[C@]3(O)CC
Activity (Mus musculus [5]): Non-toxic
Activity (Mus musculus [6]): 15.88%
T/C [7]: 8.39%

Structure (SMILES): CCc1c2c(nc3ccc(B(O)O)cc13)-c1cc3c(c(=O)n1C2)COC(=O)[C@]3(O)CC
T/C [8]: 105.99%
Activity (Mus musculus [9]): Non-toxic
Activity (Mus musculus [10]): Non-toxic
Drug metabolism [11]: Dose-dependent effect
Retention_time (MCF7 [1]): 12.87 min
Drug uptake (MCF7 [12]): 59%
IC50 [2]: 18 nM
IC50 (HT-29): 47 nM
IC50 (MDA-MB-231): 4280 nM
IC50 (MCF7 [3]): 628 nM
IC50 [4]: 47 nM
IC50 (U-251): 36 nM
inhibition [13]: Active
Activity (Mus musculus [14]): Non-toxic
Activity (Mus musculus [15]): Non-toxic
Activity (Mus musculus [16]): 2.11%
Activity (Mus musculus [17]): 12.69%
T/C [18]: 28.1%
